# Reference: publication PMC5532717 (ACS Central Science, 2017)
# What was measured:
# Test in all cases: Competitive ABPP against probe 13 in mouse gastrointestinal lysate
# Type in all cases: biochemical
# Conditions in all cases: mouse intestine lysate, 1 h at 37 °C
# GBA1 = target: T1, GBA1 (Mus musculus, UniProt P17439)
# T1 sequence (P17439 20-515): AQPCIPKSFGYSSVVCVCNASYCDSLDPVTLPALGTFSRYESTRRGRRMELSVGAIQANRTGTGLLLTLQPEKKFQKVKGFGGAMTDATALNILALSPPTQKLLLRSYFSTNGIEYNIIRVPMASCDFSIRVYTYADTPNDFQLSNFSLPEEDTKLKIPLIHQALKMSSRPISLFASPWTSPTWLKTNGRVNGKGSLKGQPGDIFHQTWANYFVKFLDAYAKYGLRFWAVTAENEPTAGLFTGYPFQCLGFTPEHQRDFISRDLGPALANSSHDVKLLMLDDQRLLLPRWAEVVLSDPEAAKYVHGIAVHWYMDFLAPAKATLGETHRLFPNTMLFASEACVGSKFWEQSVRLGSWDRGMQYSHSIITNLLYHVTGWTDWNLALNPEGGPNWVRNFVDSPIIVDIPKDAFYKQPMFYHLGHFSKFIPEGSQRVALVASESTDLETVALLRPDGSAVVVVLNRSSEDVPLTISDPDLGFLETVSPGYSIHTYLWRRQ
# Outline: (§1)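 Mixed mouse duodenum, jejunum and ileum homogenates were made in 25 mM potassium phosphate pH 6.5 with protease inhibitors (40 μg protein). Held 5 min on ice in McIlvaine buffer pH 4 or 7. Incubated 1 h at 37 °C with test compound (final 150 to 0.005 μM, plus 0), then probe 13 for 30 min at 37 °C. Boiled in Laemmli buffer, 10% SDS–PAGE, Cy5 fluorescence scan.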
# GANAB = target: T2, GANAB (Mus musculus, UniProt Q8BHN3)
# T2 sequence (Q8BHN3 33-944): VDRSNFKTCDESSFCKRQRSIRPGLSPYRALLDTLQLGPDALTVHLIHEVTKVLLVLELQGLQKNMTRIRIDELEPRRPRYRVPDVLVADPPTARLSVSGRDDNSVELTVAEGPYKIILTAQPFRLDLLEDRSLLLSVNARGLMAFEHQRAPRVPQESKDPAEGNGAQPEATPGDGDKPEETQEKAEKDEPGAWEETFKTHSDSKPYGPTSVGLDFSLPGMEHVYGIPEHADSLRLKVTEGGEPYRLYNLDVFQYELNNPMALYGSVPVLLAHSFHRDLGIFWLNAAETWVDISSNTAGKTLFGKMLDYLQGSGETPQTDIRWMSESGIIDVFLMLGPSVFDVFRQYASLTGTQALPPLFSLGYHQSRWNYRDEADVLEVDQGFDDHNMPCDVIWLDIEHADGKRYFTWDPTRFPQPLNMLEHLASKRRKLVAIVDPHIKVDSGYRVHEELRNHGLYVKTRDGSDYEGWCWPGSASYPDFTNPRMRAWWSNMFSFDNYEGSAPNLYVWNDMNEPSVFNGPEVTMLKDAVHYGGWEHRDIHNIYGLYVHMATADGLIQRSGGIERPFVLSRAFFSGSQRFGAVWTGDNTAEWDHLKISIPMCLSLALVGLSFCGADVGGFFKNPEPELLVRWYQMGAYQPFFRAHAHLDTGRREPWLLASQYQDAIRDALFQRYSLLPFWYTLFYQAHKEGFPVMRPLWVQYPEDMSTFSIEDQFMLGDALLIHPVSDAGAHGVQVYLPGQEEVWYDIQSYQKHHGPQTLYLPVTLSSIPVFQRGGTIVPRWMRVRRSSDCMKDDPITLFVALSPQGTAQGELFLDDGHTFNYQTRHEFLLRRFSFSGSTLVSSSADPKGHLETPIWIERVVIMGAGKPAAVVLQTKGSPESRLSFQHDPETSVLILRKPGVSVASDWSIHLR
# T2 sequence (O08795 15-521 partner): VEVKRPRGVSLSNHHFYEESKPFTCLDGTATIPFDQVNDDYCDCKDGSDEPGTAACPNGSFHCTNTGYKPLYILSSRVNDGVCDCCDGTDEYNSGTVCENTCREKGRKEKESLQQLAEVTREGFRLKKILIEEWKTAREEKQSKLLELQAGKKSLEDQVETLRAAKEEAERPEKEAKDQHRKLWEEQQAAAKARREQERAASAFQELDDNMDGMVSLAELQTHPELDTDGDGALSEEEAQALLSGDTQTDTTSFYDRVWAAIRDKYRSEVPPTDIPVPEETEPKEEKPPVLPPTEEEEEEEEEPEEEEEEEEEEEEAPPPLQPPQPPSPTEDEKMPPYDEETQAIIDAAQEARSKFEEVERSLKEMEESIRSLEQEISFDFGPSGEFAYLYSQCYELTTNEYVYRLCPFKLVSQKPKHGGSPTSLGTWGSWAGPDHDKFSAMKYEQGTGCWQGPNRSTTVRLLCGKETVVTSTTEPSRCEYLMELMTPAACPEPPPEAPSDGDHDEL
# Outline: as §1
# [1] = test system: maltase-glycoamylase (MGAM)
# Outline: as §1
compound,measurement,setting,value
"O=S1(=O)O[C@@H]2[C@H](O)[C@@H](O)[C@H](O)[C@@H](CO)[C@@H]2O1 [Compound 5, 1,6-epi-cyclophellitol cyclosulfate]",competition of off-target probe 13 labeling of GBA1,GBA1,not outcompeted
same,inhibition of probe 13 labeling of GANAB,GANAB,inhibited
same,inhibition of probe 13 labeling of MGAM,[1],inhibited
